Paper PMC6392825 (ChemistryOpen, 2019)
In brackets after ≈: the same amount, converted by molar mass.

Assays:
HepG2 [1] = assay: Intracellular ROS assay; format: cell-based; settings: for activity at 1 µM / activity at 10 µM: Homo sapiens, HepG2, read-out: Intracellular ROS, percentage compared to the untreated control cells (ROS/SRB)
Outline: (§1)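 Cells seeded at 20000/well and grown 24 h at 37 °C, 10% CO2, then treated with test compound at 10 and 1 μM in serum-free medium. NAC and doxorubicin served as controls. After a PBS wash, cells were loaded with 20 μM DCFH-DA for 30 min, washed, and held 1 h in phenol red-free DMEM. Fluorescence read at ex 485/em 535 nm and normalized to SRB in the same well. Reported as % of untreated control, n ≥ 3, two-tailed t-test with unequal variances.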

EA.hy926 [2] = assay: Cell growth inhibition, protein content; format: cell-based; settings: Homo sapiens, EA.hy 926, 72 h, read-out: IC50 SRB
Outline: (§2)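 Cell lines from ATCC, grown in DMEM+glutamax with 1% NEAA, 1% P/S and 10% FBS at 37 °C, 10% CO2. Seeded at 20000 cells/well for 24 h, then exposed to test compound (25 mM DMSO stock) for three days. Fixed with cold TCA for 1 h at 4 °C, stained 30 min with 0.4% SRB in 1% acetic acid, dissolved in 10 mM Tris, A490. Triplicate; IC50 given as mean ± SD combined with MTT data (n ≥ 3).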

[3] = Chemical antioxidant capacity, FRAP assay
[4] = Water solubility, shake flask method, 0.1 M phosphate buffer pH 6.8; format: physicochemical; settings: 37 °C, pH 6.8, aqueous buffer, thermodynamic from solid
HepG2 [5] = assay: Cytotoxicity, mitochondrial activity; format: cell-based; settings: Homo sapiens, HepG2, 72 h, read-out: IC50 MTT
Outline: (§3)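 Seeded at 20000 cells/well in DMEM and grown 24 h at 37 °C, 10% CO2. Medium was then replaced with serum-free medium holding test compound (25 mM DMSO stock) at various concentrations for 72 h, in triplicate; doxorubicin was the positive control. MTT (5 mg/mL stock in PBS) added for 2 h, formazan dissolved in DMSO, A570. IC50 derived from % surviving cells, reported as mean ± SD combined with SRB data.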

HT‐29 [6] = assay: Cell growth inhibition, protein content; format: cell-based; settings: Homo sapiens, HT-29, 72 h, read-out: IC50 SRB
Outline: as §2

Caco‐2 [7] = assay: Cytotoxicity, mitochondrial activity; format: cell-based; settings: Homo sapiens, Caco-2, 72 h, read-out: IC50 MTT
Outline: as §3

EA.hy926 [8] = assay: Intracellular ROS assay; format: cell-based; settings: Homo sapiens, EA.hy 926, read-out: Intracellular ROS, percentage compared to the untreated control cells (ROS/SRB)
Outline: as §1

HT‐29 [9] = assay: Intracellular ROS assay; format: cell-based; settings: for activity at 1 µM / activity at 10 µM: Homo sapiens, HT-29, read-out: Intracellular ROS, percentage compared to the untreated control cells (ROS/SRB)
Outline: as §1

Caco‐2 [10] = assay: Intracellular ROS assay; format: cell-based; settings: for activity at 1 µM / activity at 10 µM: Homo sapiens, Caco-2, read-out: Intracellular ROS, percentage compared to the untreated control cells (ROS/SRB)
Outline: as §1

HepG2 [11] = assay: Cell growth inhibition, protein content; format: cell-based; settings: Homo sapiens, HepG2, 72 h, read-out: IC50 SRB
Outline: as §2

Caco‐2 [12] = assay: Cell growth inhibition, protein content; format: cell-based; settings: Homo sapiens, Caco-2, 72 h, read-out: IC50 SRB
Outline: as §2

HT‐29 [13] = assay: Cytotoxicity, mitochondrial activity; format: cell-based; settings: Homo sapiens, HT-29, 72 h, read-out: IC50 MTT
Outline: as §3

EA.hy926 [14] = assay: Cytotoxicity, mitochondrial activity; format: cell-based; settings: Homo sapiens, EA.hy 926, 72 h, read-out: IC50 MTT
Outline: as §3

Row | SMILES | activity at 1 µM (HepG2 [1]) [%] | activity at 10 µM (HepG2 [1]) [%] | IC50 (EA.hy926 [2]) [µM] | FRAP (Trolox equivalent per μM) [3] [Trolox equivalent per μM] | FRAP (curcumin equivalent per μM) [3] | solubility at 90 min [4] [µM] | solubility at 24 h [4] [µM] | IC50 (HepG2 [5]) [µM] | IC50 (HT‐29 [6]) [µM] | IC50 (Caco‐2 [7]) [µM] | activity at 10 µM (EA.hy926 [8]) [%] | activity at 1 µM (HT‐29 [9]) [%] | activity at 10 µM (HT‐29 [9]) [%] | activity at 1 µM (Caco‐2 [10]) [%] | activity at 10 µM (Caco‐2 [10]) [%] | IC50 (HepG2 [11]) [µM] | IC50 (Caco‐2 [12]) [µM] | IC50 (HT‐29 [13]) [µM] | IC50 (EA.hy926 [14]) [µM] | activity at 1 µM (EA.hy926 [8]) [%] | further results
1 | COc1cc(/C=C/c2cc(/C=C/c3cccnc3)[nH]n2)ccc1O [4 a, 2‐Methoxy‐4‐{(E)‐2‐[5‐((E)‐2‐(pyridin‐3‐yl)vinyl)‐1H‐pyrazol‐3‐yl]vinyl}phenol] | 88.4 ± 6.3 | 83.1 ± 5.5 | 60.7 ± 0.7 | 0.57 | 0.55 curcumin equivalent per μM | 8.8 ± 0.4 (≈ 2.81 µg/mL) | 7.7 ± 0.7 (≈ 2.46 µg/mL) | 11.2 ± 0.1 | 24 ± 1.6 | 53.7 ± 6.1 | 97.3 ± 7.3 | 61.3 ± 6.9 | 84.8 ± 3.8 | 79.1 ± 8.8 | 86.7 ± 2 | > 75 | 18.7 ± 1.2 | > 75 | 18.5 ± 1.3 | – | antioxidant activity in words, FRAP [3]: comparable to ascorbic acid; change of intracellular ROS in words (HT‐29 [9]; HT‐29, vs untreated control, 10 and 1 μM): significantly decreased ROS signal; change of intracellular ROS in words (Caco‐2 [10]; Caco‐2, vs untreated control, 10 and 1 μM): significantly decreased ROS production
2 | O=C(/C=C(O)/C=C/c1cccnc1)/C=C/c1c[nH]c2ccccc12 [3 h, (1E,4Z,6E)‐5‐Hydroxy‐1‐(1H‐indol‐3‐yl)‐7‐(pyridin‐3‐yl)hepta‐1,4,6‐trien‐3‐one] | 115 ± 4.5 | 112 ± 4.9 | 2.9 ± 0.1 | 0.13 | 0.12 curcumin equivalent per μM | 5.3 ± 0.1 (≈ 1.68 µg/mL) | 5.4 ± 0.1 (≈ 1.71 µg/mL) | 5 ± 0.3 | 34.6 ± 0.8 | 6.7 ± 0.4 | 107 ± 5.3 | 82.3 ± 1.5 | 95.6 ± 4.2 | 111 ± 3.2 | 128 ± 8.2 | 10.2 ± 0.4 | 10.3 ± 0.1 | 6.4 ± 0.8 | 6.2 ± 0.3 | 97.9 ± 9.8 | change of intracellular ROS in words (HepG2 [1]; HepG2, vs untreated control, 10 and 1 μM): significantly increased ROS production
3 | O=C(/C=C(O)/C=C/c1ccc2ccccc2n1)/C=C/c1c[nH]c2ccccc12 [3 k, (1E,4Z,6E)‐5‐Hydroxy‐1‐(1H‐indol‐3‐yl)‐7‐(quinolin‐2‐yl)hepta‐1,4,6‐trien‐3‐one] | 156 ± 13 | 197 ± 24.6 | 53.2 ± 1.3 | 0.20 | 0.19 curcumin equivalent per μM | 8.1 ± 0.1 (≈ 2.97 µg/mL) | 9.6 ± 0.8 (≈ 3.52 µg/mL) | 56.2 ± 1.6 | 43.8 ± 0.9 | 44.7 ± 2.1 | 126 ± 5.6 | 112 ± 10.8 | 116 ± 7.1 | 162 ± 21.7 | 168 ± 28.1 | 54.1 ± 1 | 47.5 ± 0.2 | 42 ± 2 | 38.3 ± 1.7 | 120 ± 9.2 | –
4 | O=C(/C=C(O)/C=C/c1ccc[nH]1)/C=C/c1c[nH]c2ccccc12 [3 l, (1E,4Z,6E)‐5‐Hydroxy‐1‐(1H‐indol‐3‐yl)‐7‐(1H‐pyrrol‐2‐yl)hepta‐1,4,6‐trien‐3‐one] | 600 ± 61.8 | 998 ± 60.2 | 4.2 ± 0.3 | 0.29 | 0.27 curcumin equivalent per μM | 12.2 ± 0.3 (≈ 3.71 µg/mL) | 12 ± 0.7 (≈ 3.65 µg/mL) | 16.5 ± 0.4 | 10 ± 0.1 | 6.5 ± 0.2 | 826 ± 22.7 | 152 ± 8.8 | 558 ± 96.3 | 410 ± 31.9 | 767.2 ± 4.1 | 9.8 ± 0.3 | 10.1 ± 0.5 | 10.5 ± 0.1 | 3.3 ± 0.1 | 438 ± 46.1 | –
